ChEMBL document CHEMBL1268948, “1,6-AnhMurNAc derivatives for assay development of amidase AmiD” (Bioorg Med Chem, 2010)
Active and inactive are the calls of the source. No cut-off for these calls is given here.

How the values were obtained:
Escherichia coli [1] = assay: Inhibition of Escherichia coli N-acetyl-muramoyl-L-alanine amidase AmiD assessed as residual activity at 1 mM preincubated for 30 mins
Escherichia coli [2] = assay: Inhibition of Escherichia coli N-acetyl-muramoyl-L-alanine amidase AmiD assessed as residual activity at 100 uM after 20 mins
How it was run: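 Periplasmic soluble E. coli AmiD (sAmiD, 39 nM) was preincubated with the test compound for 20 min at 30 °C in 20 mM sodium phosphate buffer containing 48 nM ZnCl₂. Residual activity was taken as the initial rate of hydrolysis of 29 µM TCT (GlcNAc-anhMurNAc-tetrapeptide) added afterwards. The reaction was stopped after 20 min with diluted H₃PO₄ and analysed by RP-HPLC.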

Escherichia coli [3] = assay: Inhibition of Escherichia coli N-acetyl-muramoyl-L-alanine amidase AmiD assessed as residual activity at 1 mM after 20 mins; values are per cent of control
Escherichia coli [4] = assay: Inhibition of Escherichia coli N-acetyl-muramoyl-L-alanine amidase AmiD assessed as residual activity at 0.5 mM after 20 mins; values are per cent of control

Row | SMILES | inhibition (Escherichia coli [1]) | inhibition (Escherichia coli [2]) | residual activity (Escherichia coli [3]) | residual activity (Escherichia coli [4])
1 | CC(=O)N[C@H]1[C@@H]2OC[C@@H](O2)[C@@H](OCc2ccccc2)[C@H]1O[C@H](C)C(=O)O | inactive |  |  | 
2 | CC(=O)N[C@H]1[C@@H]2OC[C@@H](O2)[C@@H](O)[C@H]1O[C@H](C)C(=O)Nc1ccc(C(C)=O)cc1 | inactive | inactive |  | 
3 | CC(=O)N[C@H]1[C@@H]2OC[C@@H](O2)[C@@H](O)[C@H]1O[C@H](C)C(=O)Nc1ccc(C(F)(F)F)cc1 | inactive | inactive |  | 

The remaining lines, values ahead:

Row | inhibition (Escherichia coli [1]) | inhibition (Escherichia coli [2]) | residual activity (Escherichia coli [3]) | residual activity (Escherichia coli [4]) | SMILES
4 | inactive | inactive |  |  | CC(=O)N[C@H]1[C@@H]2OC[C@@H](O2)[C@@H](O)[C@H]1O[C@H](C)C(=O)N[C@@H](C)C(=O)Nc1ccc([N+](=O)[O-])cc1
5 | inactive | inactive |  |  | CC(=O)N[C@H]1[C@@H]2OC[C@@H](O2)[C@@H](O)[C@H]1O[C@H](C)C(=O)Nc1ccccc1
6 |  | inactive | 64% | 83% | CC(=O)N[C@H]1[C@@H]2OC[C@@H](O2)[C@@H](O)[C@H]1O[C@H](C)C(=O)N[C@@H](C)C(=O)N[C@H](CCC(=O)Nc1ccccc1)C(=O)O
